Bioassay records: PubChem BioAssay, Broad Institute
The list is not random: actives were taken first. Their share in the collection is about 1.7%.
AI-2 QS modul = modulators of Vibrio harveyi AI-2 quorum sensing system; Vibrio harveyi JMH597 AI-2 luminescence/OD600 ratio, 9 h; stronger effect = lower value; strain lacks LuxN and CqsS sensors; 0 = neutral-control median; activity change, % at 7.5 µM; 300,000 tested, 0.4% active; AID 2094; in the data active means activity change below about -75%, passing the limit was not always enough;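 further: luminescence divided by OD600 gain over 9 h not by final OD600 alone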
CAL PDZ FP-1 = blocks peptide binding to human CAL PDZ domain; Q9HD26; purified CAL PDZ, TMR-peptide fluorescence polarization, 1 h; inhibition, % at 20 µM; 330,000 tested, 0.02% active; AID 504414;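 active means highest replicate inhibition of at least 40%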
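material = purified tagged CAL PDZ domain construct (CerCALP) | compound dosing = 20 µM, one dose | times = 1 h at RT | measured by = fluorescence polarization from S- and P-plane intensities, G-factor corrected | read-out = inhibition from polarization loss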
ARNT TACC3 PPI = disrupts binding between human ARNT and TACC3; AlphaScreen His-ARNT PAS-B/GST-TACC3 binding, luminescence; TACC3 fragment carries E629A point mutation; 390,000 tested, 0.66% active; Q9Y6A5; inhibition, % at 9.99 µM;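 active means mean inhibition of replicates at least 50% and at least half of replicates each reaching 50%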
Rce1 inhib = yeast Ras-converting enzyme inhibition; 290,000 tested, 0.27% active; yeast membranes, quenched prenylated peptide cleavage fluorescence; Q03530; AID 2563; calls only;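 active means fall in fluorescence gain of 50% or more versus controls, with final raw signal at or below 3038400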
Target sequence (Q03530 whole entry, looked up): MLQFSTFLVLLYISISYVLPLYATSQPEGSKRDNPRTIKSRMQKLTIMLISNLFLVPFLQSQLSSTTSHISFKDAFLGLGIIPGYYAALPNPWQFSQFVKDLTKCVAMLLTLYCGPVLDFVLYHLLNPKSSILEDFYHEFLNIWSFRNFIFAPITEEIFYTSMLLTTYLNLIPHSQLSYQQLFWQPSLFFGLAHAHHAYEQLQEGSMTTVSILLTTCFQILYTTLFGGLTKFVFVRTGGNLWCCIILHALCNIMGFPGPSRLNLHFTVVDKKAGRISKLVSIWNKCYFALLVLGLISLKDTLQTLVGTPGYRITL
CAL PDZ FP-2 = blocks peptide binding to the human CAL PDZ domain; Q9HD26; purified CAL PDZ, TMR-peptide fluorescence polarization, 1 h; inhibition, % at 24.9 µM; 300,000 tested, 0.92% active;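 active means mean inhibition of at least 30% with at least half of replicates also reaching 30%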
Numbers stand for hits; - = inactive; ? = inconclusive; . = no result shown; + = active, no number.

SMILES	AI-2 QS modul	CAL PDZ FP-1	ARNT TACC3 PPI	Rce1 inhib	CAL PDZ FP-2
Cc1noc(C)c1C(=O)NCCc1ccccc1	-	.	-	-	-
CCCc1nnc(NS(=O)(=O)c2ccccc2)s1	-	-	-	-	-
CCCn1c(C2CC(=O)N(c3ccc(C)cc3)C2)nc2ccccc21 (centres undefined)	-	-	-	-	-
c1ccc(-c2ccc(-c3ccccn3)nn2)nc1	-	.	.	-	.
O=C(O)c1ccccc1-c1ccc(/C=c2\sc3nc4cc(Br)cnc4n3c2=O)o1	-	-	50	-	-
CC1=NN(c2ccc([N+](=O)[O-])cc2)C(=O)C1	.	-	45.4	.	.
O=C(C1CCN(S(=O)(=O)c2cccc3cccnc23)CC1)N1CCN(Cc2ccccc2)CC1	.	-	-	.	-
O=C(N/N=C/c1ccccn1)c1ccccc1	-	-	-	-	.
Nn1c(SCc2ccccn2)nncc1=O	-	-	56	-	-
NC(=O)c1ccccc1[N+](=O)[O-]	.	-	.	.	-
Cc1ccnc(SCCn2c(N3CCN(c4ccccc4)CC3)nc3c2c(=O)[nH]c(=O)n3C)n1	-	-	-	-	-
COc1ccc(C(=O)NCC(=O)OCC(=O)NCc2ccco2)cc1	.	-	-	.	43
CO[C@@H]1CN(C)C(=O)c2cc(NS(C)(=O)=O)ccc2OC[C@@H](C)N(C(=O)C2CC2)C[C@@H]1C	.	.	-	.	.
C[C@@H]1CN([C@@H](C)CO)C(=O)c2cc(NS(=O)(=O)c3cn(C)cn3)ccc2O[C@@H](C)CCCCO[C@H]1CN(C)C(=O)Nc1cccc2ccccc12	.	.	-	.	.
Cc1ccc(NC(=O)Cc2nn(C)c(=O)c3ccccc23)cc1F	-	.	-	-	-
COc1ccccc1NC(=O)CCC(=O)Nc1cc(OC)c(NC(=O)c2cccs2)cc1OC	-	-	26	-	.
Cc1ccnc2c1ccc1c(C)ccnc12	.	-	70	.	-
COc1ccc(OC)c(C2=NS(=O)(=O)N(C)C(C(=O)Nc3ccc(C(C)=O)cc3)=C2)c1	-	-	-	-	54
Cc1ccc(C(=O)NNC(=O)Cn2ccc(C(F)(F)F)n2)o1	-	-	-	-	-
O=C(CCSc1nc(-c2ccco2)cc(C(F)(F)F)n1)NCCc1ccccc1	-	-	-	.	-
CCN(c1ccccc1)S(=O)(=O)c1cc2c3c(c1)CCN3C(=O)CC2	-	-	-	-	-
Cc1cc(C(=O)NNC(=O)c2cccc(C(F)(F)F)c2)no1	-	-	-	-	45
CC(=O)Oc1cccc(/C=C2\Sc3ccccc3C2=O)c1	-	-	-	-	-
C[C@@H]1CN([C@@H](C)CO)C(=O)CCCn2nncc2CO[C@@H]1CN(C)C(=O)Nc1cccc(Oc2ccccn2)c1	.	.	-	.	.
COc1ccc(NC(=O)C2=CC(c3ccc(OC)cc3)=NS(=O)(=O)N2C)cc1	-	-	-	-	.
SMILES	AI-2 QS modul	CAL PDZ FP-1	ARNT TACC3 PPI	Rce1 inhib	CAL PDZ FP-2
COc1cccc(-c2ccc3c(c2)[C@H]2[C@H](CCN2C(=O)NC2CCCC2)[C@H](CO)N3C)c1	.	.	+	.	.
CNC[C@@H]1Oc2c(NS(=O)(=O)c3cn(C)cn3)cccc2C(=O)N([C@@H](C)CO)C[C@H]1C	.	.	-	.	.
CCCCCCCCNCCS(=O)(=O)NCCCCCCCC	.	-	-	.	-
Cc1ccc(C(=O)NCCOc2ccc(Cl)cc2)cc1	?	-	-	-	-
COc1cc(-c2nnc(NC(=O)CS(=O)(=O)c3ccc(F)cc3)o2)cc(OC)c1OC	-	-	54	-	-
COc1ccc(S(=O)(=O)N2CCCc3ccccc32)cc1[N+](=O)[O-]	-	-	-	-	-
CCOC(=O)C1=C(C)NC(C)=C(C(=O)OC)C1c1ccco1 (centres undefined)	-	-	-	-	36.5
C[C@H]1CCCCO[C@H](CN(C)Cc2ccc3c(c2)OCO3)[C@@H](C)CN([C@@H](C)CO)C(=O)c2cc(NC(=O)Nc3ccc(C(F)(F)F)cc3)ccc2O1	.	.	57	.	.
O=S(=O)(c1cccc(-c2n[nH]c(=S)n2-c2ccccc2Cl)c1)N1CCOCC1	.	-	-	.	-
O=C(COc1ccc(Br)cc1)OCC(=O)N1CCOCC1	.	-	-	.	.
C=CCNCCCOc1ccc(C(C)(C)c2ccccc2)cc1	-	-	-	-	-
COc1ccc(C#Cc2ccc3c(c2)O[C@H](CN(C)C(=O)CN2CCOCC2)[C@H](C)CN([C@H](C)CO)S3(=O)=O)cc1	.	.	-	.	.
COc1cc(C(=O)NCc2nnc(SCC(=O)Nc3c(C)cc(C)cc3C)o2)cc(OC)c1OC	-	-	-	-	60
O=C(CSc1nnc(CNC(=O)c2cccs2)o1)Nc1ccc(Br)cc1	-	-	-	-	44
CC(=O)NC(c1ccc(C(C)C)cc1)c1ccc2cccnc2c1O (centres undefined)	-	-	-	-	-
CCOC(=O)C1(Cc2cccc(Cl)c2)CCCN(C(=O)c2c(CC)noc2C)C1 (centres undefined)	-	-	-	-	-
COc1ccccc1-c1ccc(SCc2ccc(F)cc2)nn1	-	-	-	-	80
CN(Cc1ccccc1Br)C(=O)CN1C(=O)NC2(CCCCCC2)C1=O	.	-	-	.	39
COC(=O)Cc1c(O)ccn(Cc2cccc3ccccc23)c1=O	-	-	-	-	-
C=CCNC(=O)c1cccc(OC2CCN(CC(C)(C)C)CC2)c1	-	-	-	-	.
Cc1ccccc1-c1ccc(=O)n(CC(=O)Nc2ccc(-n3cnnn3)cc2)n1	-	-	-	-	-
COc1ccc(CCn2c(=S)[nH]c3ccc(N4CCOCC4)cc3c2=O)cc1OC	-	-	-	-	128
CCOc1cccc(/C=N/NC(=O)c2cccnc2)c1O	-	-	55.6	-	-
COc1ccc(NC(=O)CNC(=O)C2CCCCC2)cc1	-	-	-	-	52.6
CCOc1ccc(S(=O)(=O)NCCC(=O)OCC(=O)c2ccc[nH]2)cc1	-	-	-	-	-
SMILES	AI-2 QS modul	CAL PDZ FP-1	ARNT TACC3 PPI	Rce1 inhib	CAL PDZ FP-2
COc1cccc(C(=O)NCC(=O)OCC(=O)NC2CCCCC2)c1	.	-	-	.	.
NC(=O)c1ccsc1NC(=O)COC(=O)c1ccccc1NCc1ccco1	-	-	-	-	-
COc1ccc(-c2ccc(CNCc3ccccn3)o2)cc1Cl	-	.	.	-	.
Cc1cc(NC(=O)c2cc(C)on2)no1	-	-	-	-	-
Cc1ccc(C)c(NC(=O)CN(C)C(=O)c2ccc3c(=O)n4c(nc3c2)CCC4)c1	.	-	-	.	49
C[C@H]1CN([C@@H](C)CO)C(=O)c2cc(C#CCN(C)C)cnc2O[C@H]1CN(C)Cc1ccncc1	.	.	-	.	.
C[C@@H]1CN([C@@H](C)CO)C(=O)c2cc(-c3ccncc3)cnc2O[C@@H]1CN(C)C(=O)c1cccc(F)c1	.	.	-	.	.
Cc1ccc(CNC(=O)c2ccc(N3CCC4(CC3)CC(c3ccccc3)=NO4)c(NC(=O)c3c(Cl)cccc3Cl)c2)cc1	-	-	-	-	51
Nc1nc2c(ncn2COC(CO)CO)c(=O)[nH]1	-	-	-	+	-
CC(C)CC#Cc1ccc2c(c1)O[C@H](CN(C)C(=O)Nc1ccccc1)[C@@H](C)CN([C@H](C)CO)S2(=O)=O	.	.	-	.	.
C[C@@]12CCC=C[C@H]1[C@H](c1ccc(/C=C/c3ccccc3)cc1F)N(Cc1ccccc1)C2=O	-	-	-	+	-
